Laboratory results from ChEMBL document CHEMBL4480456, “Potentially Cardiotoxic Diterpenoid Alkaloids from the Roots of Aconitum carmichaelii” (J Nat Prod, 2019).

Experiments:
H9c2 [1] = test: Cytotoxicity against rat H9c2 cells assessed as reduction in cell viability after 24 hrs by MTT assay; assay type: cell-based; details: H9c2, 24 h
Procedure, shortened: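 H9c2 cells cultured in DMEM with 10% FBS, penicillin/streptomycin/glutamine at 37 °C, 5% CO2. Seeded 1 × 10^5 cells/well, grown 24 h, then exposed to compounds for 24 h. The compounds came from 80 mM DMSO stocks diluted in complete medium to a series of concentrations. MTT added for 4 h, formazan dissolved in DMSO, OD read at 490 nm. Inhibition % taken against a cell-free medium blank. At least three experiments.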

H9c2 [2] = test: Disruption of mitochondrial membrane potential in rat H9c2 cells at 40 uM after 24 hrs by rhodamine 123 staining-based assay; assay type: ADME, cell-based; details: h9c2, 24 h
Procedure, shortened: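 H9c2 cells in imaging plates exposed 24 h, PBS-washed and stained 30 min with rhodamine 123. Then fixed in 4% paraformaldehyde 15 min and counterstained with DAPI 20 min. Rh123 intensity quantified by high-content imaging on In Cell Analyzer 6000. Means ± SD, three independent experiments.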

H9c2 [3] = test: Increase in intracellular calcium levels in rat H9c2 after 30 to 430 secs by FLIPR assay; assay type: ADME, cell-based
Procedure, shortened: (§1)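 H9c2 cells seeded at 1 × 10^5 cells/well and grown to confluency. Medium replaced by HBSS with 20 mM HEPES, then loaded with calcium-sensitive dye (Calcium 6 kit) for 2 h at 37 °C. Compounds freshly prepared in HBSS/HEPES were added and fluorescence was read on FLIPR. ΔF/F0 taken as peak amplitude change over initial intensity. Means ± SD, three independent experiments.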

H9c2 [4] = test: Induction of apoptosis in rat H9c2 cells at 40 uM after 24 hrs by DAPI/annexin V-FITC/PI double staining-based assay; assay type: cell-based; details: h9c2, 24 h
Procedure, shortened: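 H9c2 cells in imaging plates exposed 24 h, PBS-washed, stained 30 min with annexin V-FITC and PI. Then fixed in 4% paraformaldehyde 15 min and DAPI-labelled 20 min. High-content imaging on In Cell Analyzer 6000 quantified nuclear size and annexin V-FITC and PI intensities. Means ± SD, three independent experiments.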

H9c2 [5] = test: Increase in intracellular calcium levels in rat H9c2 at 80 uM after 30 to 430 secs by FLIPR assay; assay type: ADME, cell-based; details: h9c2, 80 µM; procedure, shortened: as §1
H9c2 [6] = test: Induction of membrane potential in rat H9c2 cells after 50 to 650 secs by FLIPR assay; assay type: cell-based
Procedure, shortened: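 H9c2 cells seeded at 1 × 10^5 cells/well and grown to confluency. Switched to HBSS with 20 mM HEPES and loaded with blue membrane-potential dye for 30 min at 37 °C. Compounds freshly prepared in HBSS/HEPES were added and fluorescence was read on FLIPR. ΔF/F0 taken as peak change over initial intensity. Means ± SD, three independent experiments.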

`CCN1C[C@]2(COC)[C@H](O)C[C@H](OC)[C@]34[C@@H]1[C@H]([C@H](OC)[C@H]23)[C@]1(OC(=O)c2ccccc2)[C@H]2[C@@H](OC(=O)c3ccccc3)[C@](O)(C[C@]24O)[C@@H](OC)[C@@H]1O` was tested, and the IC50 (H9c2 [1]) was over 100 µM.

In the case of `COC[C@]12CN(C)[C@H]3[C@@H]4[C@H](OC)[C@H]1[C@@]3([C@@H](OC)C[C@H]2O)[C@@H]1C[C@@]2(O)[C@H](OC(=O)c3ccccc3)[C@@H]1[C@]4(OC(=O)c1ccccc1)[C@@H](O)[C@@H]2OC`, the IC50 (H9c2 [1]) is reported as 12.9 µM.

In the case of `COC[C@]12CN(C)[C@H]3[C@@H]4[C@H](OC)[C@H]1[C@@]3([C@@H](OC)C[C@H]2O)[C@@H]1C[C@@]2(O)[C@H](OC(=O)c3ccccc3)[C@@H]1[C@]4(OC(C)=O)[C@@H](O)[C@@H]2OC`, the Activity (H9c2 [2]) is reported as “Toxic”, the Activity (H9c2 [3]) is reported as “Toxic” and the Activity (H9c2 [4]) is reported as “Non-Toxic”.

Work on `CCN1C[C@]2(COC)CC[C@H](OC)[C@@]34[C@@H]5C[C@@]6(O)[C@H](OC(=O)c7ccccc7)[C@@H]5[C@](OC)([C@@H](O)[C@@H]6OC)[C@@H](C[C@H]23)[C@H]14` yielded an IC50 (H9c2 [1]) of over 100 µM.

For `COC[C@@]12CC[C@H](OC)[C@@]34[C@@H]5C[C@@]6(O)[C@H](OC(=O)c7ccccc7)[C@@H]5[C@@](OC(C)=O)([C@@H]([C@H](OC)[C@H]13)[C@@H]4N(C)C2)[C@@H](O)[C@@H]6OC`, the Activity (H9c2 [2]) was “Toxic”, the Activity (H9c2 [3]) was “Toxic” and the Activity (H9c2 [4]) was “Non-Toxic”.

`C=C1[C@@H](O)[C@@]23C[C@H]4[C@@H]5[C@@]6(C)CCC[C@@]57[C@@H]2C[C@@H]1[C@H](OC(C)=O)[C@@H]3[C@H]7N4[C@H]6O` showed an IC50 (H9c2 [1]) of over 100 µM.

For `COC[C@@]12CC[C@H](OC)[C@@]34[C@@H]5C[C@@]6(O)[C@H](OC(=O)c7ccccc7)[C@@H]5[C@@](OC(=O)c5ccccc5)([C@@H]([C@H](OC)[C@H]13)[C@@H]4N(C)C2)[C@@H](O)[C@@H]6OC`, the IC50 (H9c2 [1]) was 44.3 µM.

`C=C1[C@@H](O)[C@@]23C[C@H]4[C@@H]5[C@@]6(C)CCC[C@@]57[C@@H]2C[C@@H]1[C@H](O)[C@@H]3[C@H]7N4[C@H]6O` gave an IC50 (H9c2 [1]) of over 100 µM.

`CCCCO[C@]12[C@H]3[C@@H](OC(=O)c4ccccc4)[C@](O)(C[C@H]3[C@@]34[C@@H](OC)C[C@@H](O)[C@@]5(COC)CN(CC)[C@H]3[C@@H]1[C@H](OC)[C@H]54)[C@@H](OC)[C@@H]2O` was tested, and the Activity (H9c2 [5]) was “Toxic”, the Activity (H9c2 [6]) was “Dose-dependent effect” and the IC50 (H9c2 [1]) was 21.2 µM.

`CCN1C[C@]2(COC)CC[C@H](OC)[C@@]34[C@@H]5C[C@@]6(O)[C@H](OC(=O)c7ccccc7)[C@@H]5[C@@](OC)([C@@H]([C@H](OC)[C@H]23)[C@H]14)[C@@H](O)[C@@H]6OC` gave an IC50 (H9c2 [1]) of 95.6 µM.

For `CCN1C[C@]2(COC)CC[C@H](OC)[C@@]34[C@@H]5C[C@@H]6[C@@H](OC)[C@H](O)[C@@](OC)([C@H]5[C@H]6OC(=O)c5ccccc5)[C@@H](C[C@H]23)[C@H]14`, the IC50 (H9c2 [1]) was over 100 µM.

`CCCCO[C@]12[C@H]3[C@@H](OC(=O)c4ccccc4)[C@](O)(C[C@H]3[C@@]34[C@@H](OC)C[C@@H](O)[C@@]5(COC)CN(C)[C@H]3[C@@H]1[C@H](OC)[C@H]54)[C@@H](OC)[C@@H]2O` was tested, and the Activity (H9c2 [2]) was “Toxic”, the Activity (H9c2 [4]) was “Toxic” and the IC50 (H9c2 [1]) was 27 µM.

Work on `COC[C@]12CN(C)[C@H]3[C@@H]4[C@H](OC)[C@H]1[C@@]3([C@@H](OC)C[C@H]2O)[C@]1(O)C[C@@]2(O)[C@H](OC(=O)c3ccccc3)[C@@H]1[C@]4(OC(=O)c1ccccc1)[C@@H](O)[C@@H]2OC` yielded an IC50 (H9c2 [1]) of over 100 µM.

In the case of `CCCCO[C@]12[C@H]3[C@@H](OC(=O)c4ccccc4)[C@](O)(C[C@H]3[C@@]34[C@@H](OC)CC[C@@]5(COC)CN(CC)[C@H]3[C@@H]1[C@H](OC)[C@H]54)[C@@H](OC)[C@@H]2O`, the Activity (H9c2 [2]) is reported as “Toxic”, the Activity (H9c2 [5]) is reported as “Toxic” and the Activity (H9c2 [4]) is reported as “Toxic”. For the same compound, the Activity (H9c2 [6]) was “Dose-dependent effect” and the IC50 (H9c2 [1]) was 19.2 µM.

`CCN1C[C@]2(COC)[C@H](O)C[C@H](OC)[C@@]34[C@@H]5C[C@@]6(O)[C@H](OC(=O)c7ccccc7)[C@@H]5[C@@](OC)([C@@H]([C@H](OC)[C@H]23)[C@H]14)[C@@H](O)[C@@H]6OC` showed an IC50 (H9c2 [1]) of 68.4 µM.
